Laboratory results as given in the RNAGym collection of RNA variant scans (doi:10.1126/science.aae0568).
Fewer inactive variants are shown than the library holds.

B1: tRNA (parent)
chain: GUUCCGUUGGCGUAAUGGUAACGCGUCUCCCUCCUAAGGAGAAGACUGCGGGUUCGAGUCCCGUACGGAACG

Variants of: B1
Test: yeast fitness relative to wild type (ratio to wild type); higher = fitter; tRNA-Arg(CCU), competitive growth, 37 C, YPD
Outline: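 For this measurement, the tRNA-Arg(CCU) gene was varied by chemical synthesis at a 3% per-site mutation rate across 69 sites, and each variant was placed at the native genomic locus in Saccharomyces cerevisiae. The pooled strains went through a 24-hour competition in YPD at 37°C in six parallel replicates, with amplicons from start and end populations read by 100-nucleotide paired-end sequencing. Darwinian fitness relative to wild type followed from the change in each genotype's frequency. Genotypes needed ≥ 100 starting reads, and estimates < 0.5 were set to 0.5.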

Variant | yeast fitness
GUACCGUUGGCCUAAUGGUAACGCGUCUCCCUCCUAAGGAGAAGACUGCGGAUUCGAGUCCCGUUCGGAACG | ≤ 0.5
GUACCAUUGGCGUAAUGGUAACGCGUCUCCCUCCUAAGGAGAAGAUUGCGGGUUCGAGUCCCGUACGGAACG | 0.638
GUACCGUUGGCGUAAUGGUAACGCCUCUCCCUCCUAAGGAGAAGACAGCGGGUUCGAGUCCCGUACGGAACG | 0.547
GUACCGUUGGCGUAAUGGUAACGCGUCUCCCUCCUAAGGAGAAGACUGCGGGUUCGAGUCCCGUACCGAACG | 0.827
GUACCGUUGGCGUAAUGGUAACGCGUCUCCCUCCUAAGGAGAAGACUGCGGGUUCGAGUACCGUACGGAACG | 0.677
GUACCGUUGGCCUAAUGGUACCGCGUCUCCCUCCUCAGGAGAAGACUGCGGGUUCGAGUCCCGUACGGAACG | ≤ 0.5
GUACCGUUGGCGUAAUAGUAAUGCGUCUCCCUCCCAAGGAGAAGACUGCGGGUUCGAGUCCCGUGCGGAACG | ≤ 0.5
GUACCGUUAGCGUAAUGGUAACGCGUCUCCCUCCUAAGGAGAAGACUGCGGGUUCGAGUCCGGUAGGGAACG | ≤ 0.5
GUACCAUUGGCAUAAUGGUGAGGCGACUCCCUCCUAAGGAGAAGACUCCGGGUUCGAGUCCCGUACGUAACG | ≤ 0.5
GUACCGUUGGCGUAAUGGUAACGCGUCUCCCUCCUAAGGAGAAGACUGCGGGUUCGAGUCCCCUACGGAACG | 0.743
GUACCGUUGGCGUAAUGGUAACGCGUCUCCCUCCUAAGGAGAAGACUGCGGGUUCGAGUCCCAUACGGAACG | 0.772
GUACCGUUGACGUAAUGGUAACGCGUCUCCCGCCUAAGGAGAAGACUGCGGGUUCGAGUCCCGUAAGGAACG | ≤ 0.5
GUACCGUUGGCGUAAUGGUAACGCGUCUCCCUCCUAAGGAGAAGACUGCGGAUUCGAGUCCCGUACGGAACG | 0.764
GUACCGUUGGCGUAAUGGUAACGCGUCUCCCUCCUAAAGGGAAGACUGCGGGUUCGAGUCCCGUACGGUACG | ≤ 0.5
GUACCGUUGGCAUAAUGGAAACGCGUCUCCCUCCUAAGGAGAAGACUGCGGGUUCGAGUACCGUACGGACCG | 0.569
GUACCGUUAGCGUCAUGGUAACGCGUCUCCCUCCUAAGGAGAAGACUGCGGGUUCGAGUCCCGUACGGAACG | 0.551
GUACCAUUGGCGUAAUGGUAACGCCUCUCCCUCCUAAGGAGACGACUGCGGGUUCGAGUCCCGUACGGAACG | 0.614
GUACCGUUGGCGUAAUGGUAACGCGUCUCCCUCCUAAGGAGAAGAGUGCGGGUUCGAGUCCCGUACGGACCG | 0.715
GUACCGUUCGCGUAAUGGUGACGCGUCUACCUCCUAAGGAGAAGACUGCGGGUUCAAGUCCCGUACUGAACG | ≤ 0.5

Variant | yeast fitness
GUACCGUUGGCGUAAUGGUAACGCGUCUCCCUCCUAAGGAGAAGACUGCGGGUUCGAGUCCCGUACGAAACG | 0.854
GUACCGUUGGCGUAAUGGUAACGCGUCUCCCUCCUAAGGAGAAAACUGCGGGUUCGAGUCCCGUACGGAACG | 0.807
GUACCGUUGGCGUAAUGGUAACGCGUCUCCCUCCUAAGGAGAAGACUCCGGGUUCGAGCCCCGUACGGAACG | 0.537
GUACCGUUAGCGUAAUGGUAACGCGUCUCCCUCCUAAGGAGAAGACUGCGGGUUCGAGUCCCGUACGGAACG | 0.977
GUACCGUUCGCGUAAUGGUAACGCGUCUCCCUCCUAAGGAGAAGACUGCGGGUUCGAGUCCCGUACGGAACG | 0.567
GUACCGUUGGCGUAAUGGUAACGCGUCUCCCUCCUAAGGAGAAGAUUACGGGUUUGAGACCCGUACGGAACG | ≤ 0.5
GUACCGUUGGCGUAAUGGUAACGCGUCUCCCUCCUAAGAAGAAGACUGCGGGUUUGAGGCCCGUACGCAACG | ≤ 0.5
GUACCGUUAGCGUAAUGGUAACGCGUCUGCCUCCUAAGGAGAAGACUGCGGGUUCGAGUCCCGUACGGAACG | 0.585
GUACCGUUGGCGUAAUGGUAACGCGUCUCCCUCCUAAGGAGAAGACUGCGGGUUGGAGUCCCGUCCGGAACG | ≤ 0.5
GUACCGUUGGCAUAAUGGAAACGCGUCUCCCUCCUAACGAGAAGACUACGGGUUCGAGUCCCGUACGGAACG | ≤ 0.5
GUACCGUUAGCGUCAUGGUAACGCGUCUCCCUCCUAAGGAGAAGACUGCGGGUUGGAGUCCCGUACGGAACG | ≤ 0.5
GUACCGUUGGCGUAAUGGUAACCCGUCUCCCUCCUAAGGAGAAGAAUGAGGGUUCGAGUCGCGUACGGAACG | ≤ 0.5
GUACCGUUGCCGUAAUGGUAACGCGUCUCCCUCCUUAGGCGAAGACUGCGGGUUCGAGUGCCGUACGGAACG | 0.569
GUACCGUUGGCGUAAUGGUAACGCGUCUCCCUCCUAAGGAGAAGACUGCGGGUUCCAGUCCCGUACGGAACG | 0.716
GUACCGUUGGCGUAAUGGUAACGCGUCUCCCUCCUAAGGAGAAGACUGCGGGUUCAAGUCCCGUACGGAACG | 1.02
GUACCGUUGGCAUAAUGGUAACGCGUCUGCCUCCUAAGAAGAAGACUGCGGGUUCGAGUCCCGUAGGGAACG | ≤ 0.5
GUACCGUUAGCGUAAUGGAAACGCGUCUCCCUCCUAAGGAGAACACUGCGGGUUCGAGUCCCGUACGCAACG | ≤ 0.5
GUACCGUUGGCGUAAUGGUAACGCGUCUCCCUCCUAAGGAGAAGACUGCGAGUUCGAGUCCCGUGCGGUACG | 1.03
